The full list was thinned out, with hits kept by preference.
CHOP inh: inhibitors of CHOP promoter induction, primary screen, cell-based, unfolded protein response, luciferase reporter. CHO-K1 CHOP-promoter luciferase, tunicamycin-induced, 15-18 h. inhibition, % at 10 µM. hit rate 3.8% among 220,000. AID 2732, 2010;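 active means compounds that reduced the stress-induced luciferase reporter signal by more than about 70% of percent inhibition, limit read from the data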;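 further: 0% = tunicamycin plus vehicle and 100% = wells without tunicamycin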
iPSC survival up: enhancers of single-cell hiPSC survival, primary screen, ATPlite luminescence. 100% = ROCK inhibitor wells, 0% = DMSO. survival enhancement, % at 20 µM. hit rate 0.044% among 360,000; in the data active means survival enhancement above about 18%;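 further: cells exposed to compounds for 16 hours before the ATP read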
UPR XBP1 act: activators of adaptive XBP1 UPR arm, primary screen, cell-based, CHO-XBP1 luciferase reporter, luminescence, uHTS. hit rate 0.33% among 330,000. activation, % at 20 µM. IRE1-XBP1 UPR activation; percent of tunicamycin response, DMSO as zero;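 active means versus positive control, 20 µM dose yields 30% or more activation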;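 further: 100% = tunicamycin at 10 µg/mL and 0% = DMSO only wells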
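Signal: luciferase luminescence; Assay system: CHO-XBP1 luciferase reporter cells; Amount: one thousand reporter cells per well; Dosing: 20 µM single concentration, DMSO 1%; Benchmarks: high control tunicamycin 10 µg/mL final, low control DMSO vehicle only; Schedule: 6 h compound exposure at 37 °C, 5% CO2; Evaluation: percent activation relative to tunicamycin reference.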
H9c2 protect: cardioprotection against H2O2-induced cell death, primary screen, uHTS, H9c2 cells, ATPLite luminescence; H9c2 cardiomyocytes, H2O2 injury protection, 2 h; protection from H2O2 cell death, % at 20 µM; hit rate 0.63% among 360,000; AID 588492, 2011;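 active means compounds giving at least 50% protection of heart cells from peroxide-induced death in the single-dose screen, raw or plate-pattern-corrected value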;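 further: 0% = DMSO wells with peroxide and 100% = DMSO wells without peroxide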
CHOP UPR activ: activators of apoptotic CHOP UPR arm, primary screen, cell-based, CHO-CHOP luciferase reporter, luminescence, uHTS; UPR activation; percent of tunicamycin response over DMSO baseline; activation, % at 10 µM; hit rate 0.34% among 330,000;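 active means at 10 µM dose, activation of 40% or more, normalized to positive control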;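 further: 100% = tunicamycin at 10 µg/mL and 0% = DMSO alone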
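Assay system: CHO-CHOP cells, stable luciferase reporter of PERK-eIF2a-CHOP signalling / Buffer or medium: F12 plus 10% serum / Compound dosing: one dose, 10 µM in 0.5% DMSO / Times: 6 h compound treatment, 37 °C / Technique: luciferase luminescence / Read-out: % reporter activation, DMSO baseline versus tunicamycin full activation / Benchmarks: tunicamycin and DMSO controls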
Active calls of the source: *; x = no result given.

SMILES	CHOP inh	iPSC survival up	UPR XBP1 act	H9c2 protect	CHOP UPR activ
N#CC(C#N)=C/C(C#N)=C(/N)N1CCN(c2ccc(Cl)cc2)CC1	80*	11	0	-13	3
O=C(N/N=C/c1cc([N+](=O)[O-])ccc1O)c1cccc(NC(=O)c2cccc(Cl)c2)c1	x	0	-1	56*	2
COc1cc(CN2C[C@@H](CO)O[C@@H](n3cnc4c(NCCCO)ncnc43)C2)cc(OC)c1OC	x	0	x	8	x
CC(C)(C)NC(=O)NC(=O)COC(=O)CCC1CCCC1	77*	0	-1	1	1
COc1ccc(-n2cnnc2SCC(=O)NC2CC2)cc1	x	-3	x	3	x
CSc1ccc(OC2(C)CCN(Cc3ccc(C(C)C)cc3)C2)cc1 (stereo not given)	x	1	x	-28	x
Cc1ccccc1NC(=O)CSc1nc(N2CCCCC2)nc(N2CCCCC2)n1	68	0	0	2	0
COc1ccc(CNCCCn2cnc3c(SC)ncnc32)cc1	x	0	x	-3	x
COc1cccc(NC(=O)c2cc3cccc(OC)c3o/c2=N\O)c1	x	x	1	x	8
Fc1cccc(Cl)c1CSc1nnc(CNc2ccccc2)o1	36	0	-1	-10	2
COc1ccc(Cl)cc1N(CC(=O)NCc1ccccn1)S(=O)(=O)c1ccc(C)cc1	x	0	x	-8	x
CCCc1ccc2c(C(F)(F)F)cc(C(F)(F)F)cc2n1	x	3	x	8	x
O=C(CCN1C(=O)/C(=C\c2ccccc2Cl)SC1=S)Nc1cccnc1	x	0	-5	-9	1
O=C(Nc1nc(-c2ccccn2)cs1)c1cc(S(=O)(=O)N2CCOCC2)ccc1F	x	0	2	59*	7
CC(C)=CCC/C(C)=C/CCC(C)NCCN1CCNCC1 (stereo not given)	95*	x	-7	x	-1
CCOC(=O)c1ccccc1NC(=O)CSc1nc(N)cc(N)n1	16	3	0	-3	-3
O=C(c1cnc(Cc2c[nH]c3ccccc23)c(I)c1)N1CCOCC1	x	1	x	11	x
CN1CCN(C2=C(Cl)C(=O)c3ccccc3C2=O)CC1	x	-3	x	-20	x
CCCCN(CC)S(=O)(=O)c1ccc(C(=O)Nc2nnc(-c3ccccc3Cl)o2)cc1	88*	1	-1	39	10
CC1=NOC(=O)/C1=C\c1ccc(-c2ccc(Br)cc2C(=O)O)o1	-10	1	0	4	-1
COc1ccc2cc(C3CC(c4ccco4)=NN3C(=O)CCC(=O)O)c(Cl)nc2c1 (stereo not given)	-30	0	-1	8	-1
O=C(Nc1ccc(Cl)c(Cl)c1)Nc1ccc(Br)cc1F	101*	-1	5	-19	3
N#C/C(=C\c1ccco1)C(=O)NCc1ccccc1	-24	-2	1	1	1
CC(C)CCOc1ccc(/C=C2\CCn3c2nc2cc(C(=O)O)ccc2c3=O)cc1	90*	3	x	6	x
Cc1ccc(S(=O)(=O)NCCn2c(C)cc3ccccc32)cc1	65	x	x	x	x
SMILES	CHOP inh	iPSC survival up	UPR XBP1 act	H9c2 protect	CHOP UPR activ
O=C1NC(c2cccs2)Nc2ccccc21 (stereo not given)	19	-1	4	66*	0
Cc1ccc(-c2noc(COc3ccccc3C)n2)cc1	90*	2	0	-9	3
O=C(COC(=O)c1ccc(F)cc1F)NCc1ccc2c(c1)OCO2	x	0	-2	-4	0
COc1ccc(/C=N/NC(=O)c2cc(-c3ccc4c(c3)OCO4)n[nH]2)cc1OC	20	1	4	65*	1
CN(CCCn1ccc(NC(=O)OCc2ccccc2)nc1=O)CCc1ccccn1	x	1	x	-13	x
C[C@@H]1CN([C@H](C)CO)C(=O)CCCn2nncc2CO[C@H]1CN(C)S(=O)(=O)c1cccc(F)c1	x	-1	x	3	x
Cc1c(NC(=S)NC(=O)c2sc3ccccc3c2Cl)cccc1C(=O)O	-4	0	-5	-11	-3
Cc1ccc2nc3n(c(=O)c2c1)-c1ncccc1C(=O)NC3Cc1ccc(O)cc1 (stereo not given)	x	1	x	9	x
O=C(CSc1nnc(-c2cccnc2)o1)c1cc2ccccc2oc1=O	29	2	0	51*	-1
c1ccc(Nc2cccc3c(Nc4ccccc4)cccc23)cc1	79*	0	0	-15	3
O=c1[nH]nc(Cc2ccc(Cl)cc2Cl)c2ccccc12	80*	2	-2	33	-1
CCN(CC)CC(=O)Nc1sc(C)cc1C(=O)c1ccccc1	x	0	-2	-2	-1
CN(C(=O)COC(=O)c1ccc(C(C)(C)C)cc1)C1CCS(=O)(=O)C1 (stereo not given)	x	0	1	-1	1
CC1CC2(CCCCC2)Nc2ccc3ccccc3c21 (stereo not given)	-23	-4	4	-7	-2
CN1CCN(c2cc(CNC[C@H]3O[C@@H](n4cnc5c(=O)[nH]c(N)nc54)[C@H](O)[C@@H]3O)ccc2F)CC1	x	1	x	8	x
CC(C)=CCc1c2c(c3occ(-c4ccc(O)c(O)c4)c(=O)c3c1O)C=CC(C)(C)O2	x	3	x	4	x
CCCCCOC(=O)Nc1nnc(CCCCC)s1	95*	1	-2	-7	3
CC(=O)c1ccc(N2CCN(c3ncc(C(F)(F)F)cc3Cl)CC2)cc1	79*	-2	-1	-36	2
CSc1ccccc1NC(=O)Nc1cccc(Cl)c1Cl	88*	-1	10	-3	2
O=C(CCl)N(CCc1ccccc1)CCc1ccccc1	x	-1	-5	-1	2
O=C(c1ccccc1)C(CCC(CN1CCOCC1)C(=O)c1ccccc1)CN1CCOCC1 (stereo not given)	98*	-4	-7	-19	28
CN(c1ccc([N+](=O)[O-])cc1C(=O)Nc1ccccc1)C1CCCCC1	14	6	0	3	1
CC(SC1=NCCS1)C(=O)Nc1nnc(-c2ccc(Cl)cc2)s1 (stereo not given)	87*	0	-3	-10	10
O=C(CN(c1ccc(Cl)c(C(F)(F)F)c1)S(=O)(=O)c1ccccc1)N/N=C/c1cccc2c1OCCO2	73*	0	-2	-4	1
COCCCn1cnc2c(c1=O)c1nc3ccccc3nc1n2-c1ccc(C)cc1	13	0	-2	13	0

Source: PubChem
